Source: ChEMBL document CHEMBL3044840, “Antifungal activities of metabolites produced by a termite-associated Streptomyces canus BYB02” (J Agric Food Chem, 2013)
Values after ≈ are worked out from the molar mass of the structure shown.

Columns and labels:
Cytospora mali = experiment: Antifungal activity against Valsa mali assessed as inhibition of mycelial growth; type: functional, organism-based
In short: (§1)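 Mycelial growth on potato dextrose agar in 9 cm dishes containing serial concentrations of sample, dissolved in aqueous 1% DMSO/4% Tween-80. Mycelium inoculated at plate centre and incubated in the dark at 28 °C until control growth reached the dish edge. Inhibition (%) = (1 − Da/Db) × 100 from growth-zone diameters. IC50 by probit analysis. Cycloheximide as positive control. Run in triplicate.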

Pyricularia grisea [1] = experiment: Antifungal activity against Magnaporthe grisea assessed as inhibition of mycelial growth; type: functional, organism-based
In short: (§2)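 Poisoned-food assay. Serial concentrations in aqueous 1% DMSO/4% Tween-80 were mixed into molten potato dextrose agar. Mycelium was inoculated at the plate centre and incubated in the dark at 28 °C until control growth reached the dish edge. Inhibition % = (1 − Da/Db) × 100 from colony diameters. IC50 by probit analysis; run in triplicate.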

[2] = system: Fusarium oxysporum f. sp. cucumerinum; experiment: Antifungal activity against Fusarium oxysporum f. sp. cucumerinum assessed as inhibition of mycelial growth; type: functional, organism-based; in short: as §1
Rhizoctonia solani = experiment: Antifungal activity against Rhizoctonia solani assessed as inhibition of mycelial growth; type: functional, organism-based; in short: as §1
Dothiorella gregaria = experiment: Antifungal activity against Dothiorella gregaria assessed as inhibition of mycelial growth; type: functional, organism-based; in short: as §1
Fusarium graminearum = experiment: Antifungal activity against Fusarium graminearum assessed as inhibition of mycelial growth; type: functional, organism-based; in short: as §2
Pyricularia grisea [3] = experiment: Antifungal activity against Magnaporthe grisea in fourth-leaf stage of rice plant assessed as preventive efficacy at 100 ug/ml after 11 days relative to control; type: functional
Pyricularia grisea [4] = experiment: Antifungal activity against Magnaporthe grisea in fourth-leaf stage of rice plant assessed as curative efficacy at 100 ug/ml after 11 days relative to control; type: functional
Pyricularia grisea [5] = experiment: Antifungal activity against Magnaporthe grisea assessed as inhibition of spore germination after 12 hr by light microscopic analysis; type: functional, organism-based
In short: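 M. oryzae spores were taken from 7-day oatmeal–tomato agar cultures. 50 μL of compound in 1% DMSO/4% Tween-80 was mixed with 50 μL spore suspension (2.5 × 10^5 spores). 40 μL drops went on slides, in triplicate. Slides were kept in a moist chamber at 28 °C for 12 h. About 100 spores per replicate were scored; IC50 by probit analysis.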

**Q.** With `Cc1cc(O)cc2cc3c(c(O)c12)C(=O)c1c(O)cc(O)cc1C3=O` [TETRACENOMYCIN D] as the compound, how does the IC50 (Cytospora mali) read?
**A.** > 25 µg/mL

**Q.** What about the IC50 (Pyricularia grisea [1]) of the same compound?
**A.** > 25 µg/mL

**Q.** How did the IC50 (Cytospora mali) turn out when `C[C@@H]1C[C@@H]([C@H](O)CC2CC(=O)NC(=O)C2)C(=O)[C@@H](C)C1` [CYCLOHEXIMIDE] was run?
**A.** 0.3 µg/mL (≈ 1.07 µM)

**Q.** And the IC50 (Pyricularia grisea [1])?
**A.** 2.3 µg/mL (≈ 8.17 µM)

**Q.** And the IC50 [2]?
**A.** 4.9 µg/mL (≈ 17.4 µM)

**Q.** What about the IC50 (Rhizoctonia solani) of the same compound?
**A.** 0.3 µg/mL (≈ 1.07 µM)

**Q.** And the IC50 (Dothiorella gregaria)?
**A.** 0.9 µg/mL (≈ 3.2 µM)

**Q.** What about the IC50 (Fusarium graminearum) of the same compound?
**A.** 3.3 µg/mL (≈ 11.7 µM)

**Q.** Which Activity (Pyricularia grisea [3]) does the source give for `COC(=O)Nc1nc2ccccc2[nH]1` [CARBENDAZIM] here?
**A.** 58.7%

**Q.** Which results are given for `Cc1cc(O)c2c3c4c(cc(O)c13)C(C)(C)C(=O)c1c(O)cc(O)c(c1-4)C2=O` [HELIOMYCIN]?
**A.** IC50 (Cytospora mali): 1.1 µg/mL (≈ 2.92 µM); IC50 (Pyricularia grisea [1]): 3.8 µg/mL (≈ 10.1 µM); Activity (Pyricularia grisea [4]): <25%; Activity (Pyricularia grisea [3]): 66.8%; IC50 (Pyricularia grisea [5]): 5.55 µg/mL (≈ 14.7 µM); IC50 [2]: > 100 µg/mL; IC50 (Rhizoctonia solani): > 100 µg/mL; IC50 (Dothiorella gregaria): > 100 µg/mL; IC50 (Fusarium graminearum): > 100 µg/mL
